The experiment is described as follows: Ability to reverse action of CpG-ODN on WEHI 231 murine B-cell lymphoma cells. The format is functional, cell-based, Mus musculus. The method in brief:
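WEHI 231 murine B-lymphoma cells at 2 × 10⁵ per mL; anti-surface IgM (10 μg/mL) kills them, and CpG-ODN 1760 (6 µg/mL) reverses this. Compounds were added in triplicate at 3-fold dilutions, with or without anti-IgM. Cells were incubated 16 h at 37 °C, then pulsed with 0.5 μCi ³H-thymidine for 4 h. The concentration halving the CpG-ODN effect was read graphically from log dose-response plots. Quinacrine served as internal control.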
`Cc1cccc(-c2cc(NCCC3CCCN3C)c3ccccc3n2)c1` (stereo unspecified): the “Log 1/EC50” value was determined as 7.85.

Turning to `CN(C)CCNc1cc(-c2ccc(CN3CCN(C)CC3)cc2)nc2ccccc12`, the “Log 1/EC50” value is reported as 8.15.

For the compound `CN1CCN(Cc2cccc(-c3cc(NCCCn4ccnc4)c4ccccc4n3)c2)CC1`, the “Log 1/EC50” value is reported as 6.92.

Turning to `Cc1ccc(-c2cc(NCCCCCO)c3ccccc3n2)cc1`, the “Log 1/EC50” value came to 5.74.

Regarding `CN(C)CCCNc1cc(-c2ccc(N3CCN(C)CC3)cc2)nc2ccccc12`, the “Log 1/EC50” value was 9.

In the case of `CCN1CCCC1CNc1cc(-c2ccc(F)cc2)nc2ccccc12` (stereo unspecified), the “Log 1/EC50” value was determined as 7.77.

With `Cc1cccc(-c2cc(NCCCN3CCOCC3)c3ccccc3n2)c1`, the “Log 1/EC50” value is reported as 7.3.

For `Cc1cccc(-c2cc(NCCN(C)C)c3ccccc3n2)c1`, the “Log 1/EC50” value was 7.74.

As for `CCN1CCCC1CNc1cc(-c2ccc(C)cc2)nc2ccccc12` (stereo unspecified), the “Log 1/EC50” value is recorded as 7.66.

Regarding `CN1CCN(CCNc2cc(-c3ccc(F)cc3)nc3ccccc23)CC1`, the “Log 1/EC50” value turned out to be 7.73.

On to `Fc1ccc(-c2cc(NCCCN3CCOCC3)c3ccccc3n2)cc1`, for which the “Log 1/EC50” value was determined as 7.17.

In the case of `Fc1ccc(-c2cc(NCCCCN3CCCC3)c3ccccc3n2)cc1`, the “Log 1/EC50” value is 7.68.

`Fc1ccc(-c2cc(NCCN3CCCC3)c3ccccc3n2)cc1`: the “Log 1/EC50” value is 7.62.

With `CN1CCN(c2ccc(-c3cc(NCCCN4CCOCC4)c4ccccc4n3)cc2)CC1`, the “Log 1/EC50” value came to 8.66.

On to `NCCCCCNc1cc(-c2ccc(F)cc2)nc2ccccc12`, for which the “Log 1/EC50” value stood at 7.81.

Regarding `CN1CCN(CCCNc2cc(-c3ccc(CN4CCN(C)CC4)cc3)nc3ccccc23)CC1`, the “Log 1/EC50” value worked out at 8.17.

As to `Cc1ccc(-c2cc(NCCN(C)C)c3ccccc3n2)cc1`, the “Log 1/EC50” value is reported as 7.91.

Turning to `CN1CCCC1CCNc1cc(-c2ccc(F)cc2)nc2ccccc12` (stereo unspecified), the “Log 1/EC50” value was found to be 7.88.

As to `CN1CCN(c2ccc(-c3cc(NCCC4CCCN4C)c4ccccc4n3)cc2)CC1` (stereo unspecified), the “Log 1/EC50” value is listed as 8.7.

As for `Cc1cccc(-c2cc(NCCCN3CCN(C)CC3)c3ccccc3n2)c1`, the “Log 1/EC50” value amounted to 7.56.

Consider `CN(C)CCNc1cc(-c2ccc(N3CCCCC3)cc2)nc2ccccc12`, for which the “Log 1/EC50” value came to 8.27.

For `CN(C)CCCNc1cc(-c2ccc(N3CCCCC3)cc2)nc2ccccc12`, the “Log 1/EC50” value was found to be 7.8.

In the case of `Cc1cccc(-c2cc(OCCN(C)C)c3ccccc3n2)c1`, the “Log 1/EC50” value turned out to be 5.51.

With `Cc1ccc(-c2cc(Nc3ccc(O)c(CN4CCN(C)CC4)c3)c3ccccc3n2)cc1`, the “Log 1/EC50” value is recorded as 7.88.

With `CN1CCN(CCNc2cc(-c3ccc(N4CCN(C)CC4)cc3)nc3ccccc23)CC1`, the “Log 1/EC50” value is given as 8.82.

As to `Cc1ccc(-c2cc(OCCN(C)C)c3ccccc3n2)cc1`, the “Log 1/EC50” value stood at 5.88.

Regarding `CN(C)CCCCNc1cc(-c2ccc(N3CCCCC3)cc2)nc2ccccc12`, the “Log 1/EC50” value was found to be 7.33.

`Cc1cccc(-c2cc(NCCCn3ccnc3)c3ccccc3n2)c1`: the “Log 1/EC50” value is recorded as 6.71.

Consider `Cc1ccc(-c2cc(NCCCN(C)C)c3ccccc3n2)cc1`, for which the “Log 1/EC50” value was determined as 7.94.

For `Cc1cccc(-c2cc(NCCCN(C)C)c3ccccc3n2)c1`, the “Log 1/EC50” value worked out at 7.88.

On to `CN1CCN(Cc2cccc(-c3cc(NCCC4CCCN4C)c4ccccc4n3)c2)CC1` (stereo unspecified), for which the “Log 1/EC50” value was determined as 8.11.

On to `CCN(CC)CCNc1cc(-c2cccc(C)c2)nc2ccccc12`, for which the “Log 1/EC50” value is reported as 7.65.

For the compound `CN1CCN(Cc2cc(Nc3cc(-c4ccc(N5CCN(C)CC5)cc4)nc4ccccc34)cc(CN3CCN(C)CC3)c2O)CC1`, the “Log 1/EC50” value stood at 8.85.

As for `CN(C)CCCCNc1cc(-c2ccc(N3CCN(C)CC3)cc2)nc2ccccc12`, the “Log 1/EC50” value is given as 8.91.

Consider `Cc1ccc(-c2cc(Nc3cc(CN4CCN(C)CC4)c(O)c(CN4CCN(C)CC4)c3)c3ccccc3n2)cc1`, for which the “Log 1/EC50” value is 8.84.

Regarding `CN1CCN(c2ccc(-c3cc(NCCCCN4CCCC4)c4ccccc4n3)cc2)CC1`, the “Log 1/EC50” value is given as 8.26.

As to `CN1CCN(c2ccc(-c3cc(NCCN4CCCC4)c4ccccc4n3)cc2)CC1`, the “Log 1/EC50” value amounted to 8.62.

Consider `CN(C)CCCNc1cc(-c2ccc(F)cc2)nc2ccccc12`, for which the “Log 1/EC50” value is listed as 7.86.

For `OCCCCCNc1cc(-c2ccc(F)cc2)nc2ccccc12`, the “Log 1/EC50” value was determined as 5.16.

With `Cc1ccc(-c2cc(NCCCn3ccnc3)c3ccccc3n2)cc1`, the “Log 1/EC50” value was 6.98.

With `CN(C)CCCNc1cc(-c2ccc(CN3CCN(C)CC3)cc2)nc2ccccc12`, the “Log 1/EC50” value is 8.04.

As to `CCN(CC)CCNc1cc(-c2ccc(C)cc2)nc2ccccc12`, the “Log 1/EC50” value was found to be 7.73.

For `Cc1ccc(-c2cc(NCCCN3CCOCC3)c3ccccc3n2)cc1`, the “Log 1/EC50” value is recorded as 7.57.

`CN(C)CCNc1cc(-c2ccc(N3CCN(C)CC3)cc2)nc2ccccc12`: the “Log 1/EC50” value came to 9.12.

In the case of `CN1CCN(Cc2ccc(-c3cc(NCCN4CCCC4)c4ccccc4n3)cc2)CC1`, the “Log 1/EC50” value worked out at 8.49.

As for `CN(C)CCCCCNc1cc(-c2ccc(N3CCN(C)CC3)cc2)nc2ccccc12`, the “Log 1/EC50” value turned out to be 8.84.

On to `CN1CCN(Cc2cc(Nc3cc(-c4ccc(F)cc4)nc4ccccc34)cc(CN3CCN(C)CC3)c2O)CC1`, for which the “Log 1/EC50” value was 8.76.

In the case of `CCN1CCCC1CNc1cc(-c2cccc(C)c2)nc2ccccc12` (stereo unspecified), the “Log 1/EC50” value is 7.66.

For the compound `Cc1ccc(-c2cc(NCCCN3CCN(C)CC3)c3ccccc3n2)cc1`, the “Log 1/EC50” value turned out to be 7.86.

On to `CN1CCN(Cc2cc(Nc3cc(-c4ccc(F)cc4)nc4ccccc34)ccc2O)CC1`, for which the “Log 1/EC50” value was found to be 7.67.

For `CN(C)CCCCNc1cc(-c2ccc(F)cc2)nc2ccccc12`, the “Log 1/EC50” value turned out to be 7.76.

The record behind these values is ChEMBL document CHEMBL1136744, “Synthesis and activity of substituted 2-phenylquinolin-4-amines, antagonists of immunostimulatory CpG-oligodeoxynucleotides” (J Med Chem, 2003).
